Test: Toxicity liver stage against HepG2, at 10uM
Assay type: cell-based
Set-up: test concentration 10 uM, cell line HepG2-A16-CD81EGFP
Conditions: human, HepG2-A16-CD81EGFP cells; read-out: INHIBITION
Outline: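 Uninfected HepG2-A16-CD81EGFP cells, 3 × 10^3 per well, 1536-well, plated on prespotted compound at 10 μM final, parasite-free screening media added to match infected plates; puromycin 10 μM positive, DMSO 0.5% negative; run in parallel with 48 h PbLuc assay at 37 °C, 5% CO2; viability by CellTiter-Glo luminescence, normalized to controls.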

| SMILES | cytotoxicity at 10 µM |
| --- | --- |
| COCC(=O)N[C@H](C)c1c(-c2ccc(OC)cc2)noc1C(=O)O | 0.588% |
| CCn1cc(-c2nn3c(C(F)(F)F)nnc3s2)cn1 | -12.3% |
| CC1CCc2[nH]c(=O)c(C(=O)N3CCc4ccccc4C3)cc2C1 (stereo not given) | -6.77% |
| CCN(c1ccsc1C(=O)N1CCCCC1)S(=O)(=O)c1ccccc1 | 9.78% |
| CCC(C)NC(=O)c1nnn(-c2ccc(Br)cc2)n1 (stereo not given) | 5.81% |
| O=C(O)CC(CC(=O)N(Cc1ccsc1)C1CC1)c1cccs1 (stereo not given) | 7.8% |
| Cc1nsc(C(=O)NCCc2ccc(F)cc2)n1 | -6.92% |
| O=C(c1ccsc1)N1C[C@@H]2CCN(C(=O)c3cccc(F)c3)[C@@H]2C1 | 1.47% |
| Cc1cnc(N2CC(C(=O)N3CCOCC3)C3(CCOCC3)C2)nc1 (stereo not given) | 4.47% |
| CN1CCN([C@@H]2CN(C(=O)c3ccsc3)[C@@H]3CCCO[C@H]23)CC1 | 6.74% |
| O=C(Nc1cnn(Cc2ccc(F)cc2Cl)c1)C1CC1 | -4.83% |
| Cc1nc2[nH]cnc(Nc3cnn(C)c3)c-2n1 | 5.59% |
| Cn1ncc(C(=O)N2CCN(S(C)(=O)=O)CC2)c1Cl | 7.58% |
| COc1cc(-c2n[nH]c(CCN)n2)cc(OC)c1OC | -0.297% |
| Cc1nc(N2CCCC2)ncc1-c1cc(O)nc(N2CCCC2)n1 | 6.79% |
| CN1CCN(C(=O)CCn2nnc3ccccc32)CC(C(N)=O)C1 (stereo not given) | 2.24% |
| Cc1cc(Cc2ccccc2C)cc(C2CCCNC2)n1 (stereo not given) | -3.59% |
| CC(C)CC(NC(=O)c1cccs1)c1nc2cccnc2n1C (stereo not given) | 7.27% |
| Cc1nn(C)cc1NC(=O)CC1CCN(C(=O)Cc2ccccc2)CC1 | 1.96% |
| O=C1CCC[C@]2(CN(S(=O)(=O)C3CCCCC3)C[C@H]2c2cccnc2)N1 | -12.4% |
| Cc1cc(C(=O)NCCc2c(C)nn(C)c2C)nc(N2CCCCC2)n1 | -16% |
| Cc1nc(CCC(N)=O)cc(C2CCNCC2)n1 | -15.1% |

| SMILES | cytotoxicity at 10 µM |
| --- | --- |
| O=C(N[C@@H]1CN(Cc2cccc3[nH]ccc23)C[C@H]1O)c1cscn1 | -2.86% |
| Cc1cccc(NCC(=O)NC2(C#N)CCCC2)c1C(=O)N1CCCC1 | -0.69% |
| Cc1ccc(C(C)NC(=O)Cc2c(C)nc3cc(=O)[nH]n3c2C)s1 (stereo not given) | -0.159% |
| CN(C)CCN(Cc1ccc(Cl)cc1)C(=O)c1ccn(C)c(=O)c1 | -5.22% |
| O=C(Cc1ccon1)N(CCC(F)(F)F)C1CCCC1 | -9.36% |
| Cc1ccc(S(N)(=O)=O)cc1C(=O)NC1CCN(C2CC2)CC1 | 13.3% |
| COc1c(Cl)cc(Cl)cc1CN1CCC(C(N)=O)C1 (stereo not given) | 11.9% |
| COc1cccc(CC(=O)NCCc2nnc3n2CCCCC3)c1 | -18.4% |
| Cc1cc(C)n(C2CN(Cc3nc4cc(Cl)ccc4n3C)C2)n1 | -2.35% |
| Cn1c(CN2CCCC(N3CCCCCC3)C2)cc(=O)n(C)c1=O (stereo not given) | -1.85% |
| CC(C)CN(C)S(=O)(=O)c1ccc(Cl)cc1C#N | -47.2% |
| CC(NC(=O)Nc1cccnc1N1CCOCC1)c1ccccn1 (stereo not given) | 0.456% |
| O=C(NC1CCCOc2cc(Cl)ccc21)c1ccc(=O)[nH]n1 (stereo not given) | 1.5% |
| Cn1c(SCc2noc(C(C)(C)C)n2)nnc1C1CCS(=O)(=O)C1 (stereo not given) | 8.32% |
| COCCCC(=O)Nc1[nH]nc(-c2ccncc2)c1C | -0.158% |
| Cc1ccsc1C(Cc1ccccc1)NC(=O)CSCC(N)=O (stereo not given) | 8.13% |
| CCn1cc(S(=O)(=O)NCC(OC)c2cccc(Cl)c2)cn1 (stereo not given) | 10.1% |
| COCc1nc2cc(NCc3ncc[nH]3)ccc2o1 | -4.52% |
| Cc1cccc(NC(=O)[C@@H]2CCCN2Cc2nc(C)c(C)o2)n1 | -4.34% |
| CNC(=O)CS(=O)(=O)Cc1coc(-c2cccc(F)c2)n1 | 1.28% |
| COC(=O)NCC(=O)N1CCc2cc(Cl)cc(Cl)c2C1 | 0.598% |
| O=C(NCC1(CO)CC1)NC(c1nccs1)C1CC1 (stereo not given) | 1.23% |

| SMILES | cytotoxicity at 10 µM |
| --- | --- |
| O=C(c1cccc(F)c1Cl)N(CCO)CC1CC1 | 0.684% |
| c1ccc(-c2nnc(CNCC3CCCN3c3cccnn3)o2)cc1 (stereo not given) | -10.5% |
| CN(Cc1nnc(C2CC2)n1C)C1CCN(CCc2ccncc2)C1 (stereo not given) | -4.56% |
| CCOc1ncccc1NC(=O)c1cccs1 | 0.932% |
| COc1ccc(F)cc1C[S+]([O-])CC(=O)NCC(C)C (stereo not given) | -5.95% |
| CNC(=O)c1cccc(CCNc2ccc(C#N)cn2)c1 | -3.67% |
| COc1ccc(F)cc1C[S+]([O-])CC(=O)NCc1ccccc1 (stereo not given) | -8.97% |
| Cc1cc(C)cc(NC(=O)CC2CN(Cc3ccccc3)CCO2)c1 (stereo not given) | -8.46% |
| O=C(Nc1ccccc1-c1cccs1)N1CCN(CC(F)F)CC1 | -2.11% |
| CCn1c(C)cc(C(=O)NCc2cccc(S(=O)(=O)NC)c2)c1C | -6.43% |
| CNC(=O)CN(C(=O)c1cc(C(C)C)no1)c1cccc(F)c1 | 9.77% |
| CC(C)(CCS(C)(=O)=O)CNC(=O)NC1CCCCC1(C)C (stereo not given) | 11.3% |
| COc1c(C)cnc(CN(C)C(=O)Nc2ccc3c(c2)CCO3)c1C | -0.921% |
| Cc1ccc(NC(=O)c2ncc(C(N)=O)cc2Cl)cc1F | -3.53% |
| O=C(NCC(CO)Cc1ccc(Cl)cc1)c1ccncc1F (stereo not given) | -4.84% |
| Cc1cnn(CCCNC2Cc3ccccc3C2)c1 | 3.34% |
| COc1ccccc1C1(CNc2ncc(S(N)(=O)=O)s2)CC1 | -3.6% |
| Cc1cc(C)c(CNC(=O)NCc2nnc3n2CCCC3)c(=O)[nH]1 | -5.34% |
| CCc1noc(CN(C)C(=O)COc2cc(Cl)cc(Cl)c2)n1 | -0.966% |
| O=S(=O)(Cc1ccc(F)c(Cl)c1)NC(CO)c1ccco1 (stereo not given) | -3.49% |
| Cc1nn(C)c(C)c1CCC(=O)Nc1cn(C)c(=O)n(C)c1=O | 20.6% |
| CCSCCC(=O)Nc1ncn(Cc2cccnc2)n1 | 25.1% |

| SMILES | cytotoxicity at 10 µM |
| --- | --- |
| COc1cccc(S(=O)(=O)CCN2CCCCC2)c1 | 2.37% |
| Cc1ccc(CC(=O)NC(C)C(=O)N2CCS(=O)(=O)CC2)cc1 (stereo not given) | 1.73% |
| COCC(=O)N(C)Cc1ccc(Cl)c(Cl)c1 | -5.13% |
| CS(=O)(=O)N1CCO[C@@H]2CN(C(=O)N3CCOCC3)CC[C@@H]2C1 | -105% |
| Cc1noc(C)c1C(=O)N1C[C@@H]2C[C@@H](c3ccncn3)O[C@@H]2C1 | -70% |
| CCn1ncnc1CN1CCC(CNC(=O)c2cccnc2O)C1 (stereo not given) | 7.06% |
| CN(Cc1cccnc1)c1nc(-c2ccccn2)nc2c1CCNCC2 | 3.64% |
| COCCn1ccnc1C1CCN(c2cccc(C(=O)O)n2)CC1 | -2.74% |
| Cc1cccc(C(Nc2nccc(-c3ccc(C)nc3C)n2)C2CC2)n1 (stereo not given) | 0.74% |
| CCN(CC)C(=O)[C@@H]1C[C@@H](N)CN1C(=O)c1cc2c([nH]c1=O)CCC2 | -2.79% |
| Cc1n[nH]c(C)c1C(N)C(=O)NCCc1csc(C(C)C)n1 (stereo not given) | -8.64% |
| Cc1cc(CNCC2(O)CCCN(CCCc3ccccc3)C2=O)n[nH]1 (stereo not given) | -2.4% |
| Cn1c(Cn2cccn2)nnc1C1CCN(Cc2ccccc2Cl)CC1 | -0.4% |
| COc1cccc(C2CCCN2C(=O)c2cc3c(nc2OC)CCC3)c1 (stereo not given) | -10.2% |
| O=C(c1ccc2c(c1)OCO2)N1C[C@@H](CN2CCCCC2)[C@@H](CO)C1 | -4.06% |
| COc1cccc(-c2noc(-c3ccc(N4CC(N)C4)nc3)n2)c1OC | -4.8% |
| CCCSc1nc(O)c(CC)c(=O)n1-c1ccccc1 | 2.77% |
| CC(O)CN1CCc2onc(-c3ccccc3F)c2C1 (stereo not given) | 0.963% |
| CCCN1CC2(CCN(C)CC2)CC1C(=O)NCCn1ccc(C)n1 (stereo not given) | -5.64% |
| COCc1cc(CN(C)C(=O)c2c[nH]nc2-c2cccc(F)c2)n[nH]1 | 0.445% |
| O=C(O)c1ccnc(-c2ccnc(NCCc3cscn3)n2)c1 | 0.852% |
| COc1cc(N2CCC(c3nccn3CCCN(C)C)CC2)nc(N)n1 | -7.41% |

| SMILES | cytotoxicity at 10 µM |
| --- | --- |
| O=C(N[C@H]1CN(c2ccncc2)C[C@@H]1C1CC1)C1CCOCC1 | -11.8% |
| Cc1cc(N2CCCN(C(C(=O)O)c3cccc(C)c3F)CC2)ccn1 (stereo not given) | -2.11% |
| COCCNS(=O)(=O)c1ccc2c(c1)CCN(C(=O)c1cncn1C)C2 | 9.65% |
| N#Cc1ccc(C2CC(=O)Nc3c2cnn3C2CCCC2)cc1 (stereo not given) | 13.2% |
| CCn1cnnc1C1CCN(C(=O)c2cc(C)n(CC)c2C)CC1 | -6.08% |
| O=C(N1CCCC(n2cncn2)C1)C1(c2cccc(F)c2)CCC1 (stereo not given) | 0.322% |
| CCc1nnsc1C(=O)N1CCCC(n2nc(C)nc2C)C1 (stereo not given) | 4.63% |
| Cc1ccc(CN(C)C(=O)c2scnc2C)cc1 | -6.8% |
| CC(=O)N1CCCN(C(=O)NCCCn2cncn2)CC1 | -10.1% |
| CCOc1ccccc1C(CC(=O)Nc1ccccn1)NC(C)=O (stereo not given) | -3.95% |
| O=C(c1cncc2ccccc12)N1CCC[C@@H]1CO | 2.37% |
| NC(=O)Cn1cc(NC(=O)N2CCCC2)cn1 | -8.67% |
| Cc1nn(C)c(C)c1C1CCCN1C(=O)c1cc[nH]n1 (stereo not given) | 1.35% |
| CC(NC(=O)NCCCNS(C)(=O)=O)c1ccncc1 (stereo not given) | 1.08% |
| O=C(NC1CCCC1)c1ccnc(C2CCNCC2)c1 | -11.3% |
| Cc1ncsc1C(=O)NCC1CCC2(CCNCC2)CO1 (stereo not given) | 19.1% |
| CN1CCC(c2n[nH]c3ncccc23)C1 (stereo not given) | -20.1% |
| CN1CCN([C@@H]2CCN(CC3CCOC3)[C@H]2Cc2cnn(C)c2)CC1 (stereo not given in full) | 5.25% |
| Cc1ccc(CN2CC(C(=O)N3CCCC3)C3(CCOCC3)C2)s1 (stereo not given) | -0.152% |
| Cc1ccc(CN2C[C@@H]3[C@@H](C(=O)N4CCCC4)CCS(=O)(=O)[C@@H]3C2)cc1 | 0.411% |
| CO[C@H]1CCN(Cc2ccccn2)[C@@H]2CN(Cc3ccco3)C[C@H]12 | -7.76% |
| C=C1C(C)(C)[C@@H]2CC[C@]1(C(=O)N1CCC(n3cc(CCO)nn3)CC1)C2 | -4.28% |
